Results reported in paper PMC4761526 (Journal of pharmaceutical sciences, 2016).
“And” between values parts separate entries of the source, which are not always exact repeats. Equal values may be shown once. One block for each compound: values may come before it.

Legend:
MRP2 = MRP2 (Homo sapiens, UniProt Q92887); assay: CDF directional; assay type: cell-based
MRP2 and/or MRP3 = assay: Net CDF uptake into Caco-2 grown on 24-well plates after CDFA exposure; assay type: cell-based, human; settings: 100 μM compound, 30 min with 5 μM CDFA, cells on plastic
[1] = tested on: esterase-mediated conversion of CDFA to CDF; assay: CDFA hydrolysis to CDF by Caco-2 cells; assay type: cell-based, human; settings: 100 μM compound
Procedure, shortened: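 Caco-2 cells from ATCC, used at passages 35–55, grown in DMEM with 10% FBS, 1% non-essential amino acids, 1 mM sodium pyruvate and 2 mM L-glutamine at 37°C in 5% CO2. CDFA was taken from a 5 mM stock in 1:1 DMSO:ethanol. CDF formation was expressed as specific activity per mg protein under initial-rate conditions, N = 3 per condition.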

[2] = tested on: genistein conjugative metabolism; assay: Genistein conjugative metabolism; assay type: in vitro ADME, human
Caco-2 [3] = assay: Lucifer yellow permeability in Caco-2; assay type: in vitro ADME, human; settings: control vs in the presence of 50 μM glyceollin
Caco-2 [4] = assay: Genistein conjugate metabolite excretion from Caco-2; assay type: in vitro ADME, human

Chain of MRP2 (Q92887 whole entry): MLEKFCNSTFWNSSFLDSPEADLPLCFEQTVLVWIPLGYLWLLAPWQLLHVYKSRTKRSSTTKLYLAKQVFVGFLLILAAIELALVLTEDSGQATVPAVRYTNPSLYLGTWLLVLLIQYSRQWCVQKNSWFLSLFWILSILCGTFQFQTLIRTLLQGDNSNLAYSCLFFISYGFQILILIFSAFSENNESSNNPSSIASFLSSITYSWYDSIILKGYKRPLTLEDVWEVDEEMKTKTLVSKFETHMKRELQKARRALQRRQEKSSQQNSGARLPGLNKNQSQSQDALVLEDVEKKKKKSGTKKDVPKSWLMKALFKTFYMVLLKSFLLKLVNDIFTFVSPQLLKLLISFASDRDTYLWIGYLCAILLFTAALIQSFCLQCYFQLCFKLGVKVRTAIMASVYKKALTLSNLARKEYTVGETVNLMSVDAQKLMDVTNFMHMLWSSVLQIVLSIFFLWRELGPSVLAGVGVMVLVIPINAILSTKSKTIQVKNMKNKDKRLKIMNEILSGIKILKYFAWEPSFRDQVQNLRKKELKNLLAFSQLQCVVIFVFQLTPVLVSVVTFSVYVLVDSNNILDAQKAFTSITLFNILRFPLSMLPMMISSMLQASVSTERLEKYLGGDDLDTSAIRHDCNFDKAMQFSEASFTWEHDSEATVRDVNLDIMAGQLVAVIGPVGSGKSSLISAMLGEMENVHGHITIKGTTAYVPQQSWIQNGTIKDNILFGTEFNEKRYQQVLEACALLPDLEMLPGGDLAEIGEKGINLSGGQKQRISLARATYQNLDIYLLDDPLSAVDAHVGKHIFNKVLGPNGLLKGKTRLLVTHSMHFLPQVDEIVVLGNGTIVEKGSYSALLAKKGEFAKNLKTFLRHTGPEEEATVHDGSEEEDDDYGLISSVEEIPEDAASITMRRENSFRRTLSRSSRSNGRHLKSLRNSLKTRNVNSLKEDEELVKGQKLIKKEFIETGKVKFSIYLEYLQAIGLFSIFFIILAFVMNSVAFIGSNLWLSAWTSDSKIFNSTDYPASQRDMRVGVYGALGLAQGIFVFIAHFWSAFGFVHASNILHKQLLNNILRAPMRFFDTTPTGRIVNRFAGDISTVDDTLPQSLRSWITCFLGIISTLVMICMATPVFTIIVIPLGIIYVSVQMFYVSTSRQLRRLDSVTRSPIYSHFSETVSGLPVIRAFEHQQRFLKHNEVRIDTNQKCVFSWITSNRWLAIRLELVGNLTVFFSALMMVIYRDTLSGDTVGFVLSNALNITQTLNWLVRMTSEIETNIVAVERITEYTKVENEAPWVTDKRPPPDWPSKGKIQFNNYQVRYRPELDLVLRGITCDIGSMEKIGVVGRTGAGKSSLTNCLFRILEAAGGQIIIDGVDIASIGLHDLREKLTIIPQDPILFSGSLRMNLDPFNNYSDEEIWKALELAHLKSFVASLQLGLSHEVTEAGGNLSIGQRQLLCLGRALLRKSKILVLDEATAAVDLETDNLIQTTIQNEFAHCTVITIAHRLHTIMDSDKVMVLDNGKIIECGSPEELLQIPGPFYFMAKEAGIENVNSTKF

Compound: 5 (and 6)-Carboxy-2′,7′-dichloroflourescein [CDF]
CDF permeability, BA direction vs. AB direction (MRP2; control conditions, no inhibitor): 3.7 ± 0.36 fold

Compound: Lucifer yellow
lucifer yellow permeability (Caco-2 [3]): 0.13 ± 0.035 × 10^-5 cm/s

Second part, led by results:

CDF AB directional transport (MRP2; 100 μM compound vs control): statistically significant increase
CDF BA directional transport (MRP2; 100 μM compound vs control): statistically significant reduction
CDF cell concentration at the conclusion of the 2-hour incubation (MRP2; 100 μM compound, both transport directions): reduced
IC50 for reduction of CDF BA/AB permeability ratio (MRP2; 10, 30 or 100 μM compound): 22 µM
Compound: CN(C)C(=O)CCSC(SCCC(=O)O)c1cccc(/C=C/c2ccc3ccc(Cl)cc3n2)c1 (stereo not drawn) [MK-571]
CDF uptake (MRP2 and/or MRP3): significant reduction
rate of esterase-mediated conversion of CDFA to CDF [1]: did not alter
CDFA hydrolysis specific activity (initial rate) ([1]; 5 μM CDFA, control 6.0): 8.5 nM/min/mg protein

fraction of genistein metabolized to conjugates (Fm), average ([2]; control vs 30 μM glyceollin, average of two experiments): 47% ± 10.5% and 47%
Compound: O=c1c(-c2ccc(O)cc2)coc2cc(O)cc(O)c12 [genistein]

intracellular genistein conjugates ([2]; Caco-2): 9 ± 2.7 pmoles/filter
apical metabolite excretion rate (Caco-2 [4]): 6.5 ± 0.61 × 10^-5 nmoles/sec
Compound: glyceollin
